MEX-5 binding: C. elegans MEX-5 TCR-2 RNA binding activity; Q9XUB2; activity score (negative = inhibition of binding), % at 10 µM; MEX-5/FITC-TCR2 RNA binding, fluorescence polarization; stronger effect = lower value; AID 1832; 300,000 tested, 0.38% active;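 active = inhibition past about -25% in most replicates, and total fluorescence under double the plate's negative control median, limit read from the data; inconclusive = replicates evenly split on the limit, or fluorescence at least double controls; inactive = too little inhibition in most replicates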
RanGTP-Imp inh: disruptors of Ran-importin-beta complex formation – biochemical, FRET, CFP-Ran, YFP-importin-beta, homogeneous, primary screen. cell-free CFP-Ran/YFP-importin-beta FRET ratio. inhibition, % (no concentration beside the values). 300,000 tested, 1.1% active. AID 2216;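 active = more than half of the replicate wells show a fall in the fluorescence ratio signal beyond about 16%, limit read from the data, passing the limit was not always enough; inconclusive = exactly half of the replicate wells pass the set limit; inactive = fewer than half of replicates pass the limit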
Runt-SMMHC FRET: Runt domain-CBFb-SMMHC interaction inhibition | Q01196+Q13951 | Cerulean-Runt/Venus-CBFb-SMMHC FRET ratio 530/480, 1 h | inhibition, % at 20 µM | 220,000 tested, 0.74% active | AID 1434;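 active = mean inhibition across duplicate retests at 20 µM reaching about 50%, limit read from the data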;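 note: inhibitors lower the FRET ratio by blocking Runt binding to CBFb-SMMHC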
Target sequence (Q01196 whole entry, looked up, the tested form may be a part): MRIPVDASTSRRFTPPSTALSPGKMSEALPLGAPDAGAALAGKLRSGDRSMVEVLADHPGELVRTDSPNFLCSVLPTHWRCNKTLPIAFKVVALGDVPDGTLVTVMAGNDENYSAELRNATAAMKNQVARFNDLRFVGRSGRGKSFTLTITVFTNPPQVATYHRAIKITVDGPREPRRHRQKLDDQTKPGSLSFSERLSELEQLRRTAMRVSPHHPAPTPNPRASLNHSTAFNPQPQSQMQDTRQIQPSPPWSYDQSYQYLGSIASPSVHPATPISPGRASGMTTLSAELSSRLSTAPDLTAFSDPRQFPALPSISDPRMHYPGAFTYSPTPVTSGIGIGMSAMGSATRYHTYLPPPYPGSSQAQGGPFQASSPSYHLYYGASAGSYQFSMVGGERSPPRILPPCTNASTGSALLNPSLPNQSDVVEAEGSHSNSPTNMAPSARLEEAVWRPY
Target sequence (Q13951 whole entry, looked up, the tested form may be a part): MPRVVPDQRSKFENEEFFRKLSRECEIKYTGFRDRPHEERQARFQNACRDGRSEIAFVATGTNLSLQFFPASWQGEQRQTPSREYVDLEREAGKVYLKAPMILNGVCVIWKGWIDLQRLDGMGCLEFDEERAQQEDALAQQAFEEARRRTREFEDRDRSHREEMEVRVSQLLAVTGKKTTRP
Runt-CBFb FRET: inhibitors of human RUNX1 Runt domain binding to CBFb. Q01196+Q13951. Cerulean-Runt/Venus-CBFb FRET ratio 530/480, 1 h. inhibition, % at 20 µM. 220,000 tested, 0.46% active. AID 1496;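 active = inhibition over about 50% at 20 µM in the single-dose screen, limit read from the data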
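Assay system: Cerulean-tagged RUNX1 Runt domain (FRET donor) fusion protein / Amount: 100 nM each of Venus-CBFb and Cerulean-Runt domain / Medium: Tris buffer pH 7.5 with salts and BSA / Also added: Venus-CBFb 100 nM / Schedule: 1 h complex formation plus 1 h compound treatment, room temperature / Signal: FRET fluorescence / Read-out: loss of energy transfer signal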
KLK7 zymogen act: activates the human kallikrein-7 zymogen; purified proKLK7, EDANS-DABCYL substrate fluorescence; 100% is mature enzyme control, 0% vehicle; P49862; activation, % at 7 µM; 370,000 tested, 0.9% active;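 active = activation above the mean of all tested compounds plus 3 SD, computed per campaign excluding outliers beyond control limits, cut at about 13% in these data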
Runt-CBFb TRFRET: disrupts human RUNX1 Runt domain binding to CBFb. shares compounds with Runt-CBFb FRET. TR-FRET RUNX1 Runt domain-CBFb binding. inhibition, % at 20 µM. 480 tested, 20% active. AID 1502; in the data active = inhibition above about 40%
YIC FRET counter: counter-screen YIC FRET for RanGTP-importin-beta inhibitors; shares compounds with RanGTP-Imp inh; Purified YIC probe, intramolecular FRET ratio YFP/CFP; IC50, µM; 1,000 tested, 40% active; AID 435026;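 active = fitted half-maximal inhibitory concentration no more than tenfold above the top dose tested; inconclusive = flat fit with 30 to 70% activity, or poor fit; inactive = half-maximal concentration beyond tenfold above the top dose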
proKLK7 act conf: confirmation of human kallikrein-7 zymogen activators; purified proKLK7, EDANS-DABCYL substrate fluorescence; scaled: vehicle 0, mature enzyme 100; shares compounds with KLK7 zymogen act; 3,200 tested, 68% active; activation, % at 7 µM;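 active = activation, as change over the incubation, above the mean of all tested compounds plus 3 SD, cut at about 13% in these data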
EDANS-DABCYL int: optically interferes with EDANS-DABCYL signal, flagging KLK7 hits | EDANS-DABCYL substrate fluorescence interference, no enzyme, 4 h; solvent 0%, active enzyme control 100% | shares compounds with KLK7 zymogen act | activation, % at 7 µM | 3,200 tested, 80% active | AID 686952;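 active = activation above the all-compound mean plus 3 SD, ignoring values outside control-based bounds, cut at about 4.8% in these data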;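 note: value is the 4 h activation minus the activation read at time zero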
Of the large screens only hits and unclear results are named; the others gave an inactive call (follow-up assays come after a bar, where shown). The list is not random: actives were taken first. Their share in the collection is about 2.1%.

C#C[C@]1(O)CCC2C3C(=O)C=C4C(Cl)=CCC[C@]4(C)C3CC[C@@]21C (some centres not stated)	none (no result: MEX-5 binding, RanGTP-Imp inh, Runt-SMMHC FRET, Runt-CBFb FRET)
CCN1CCN(c2cc(N3CCCC3)c(F)cc2[N+](=O)[O-])CC1	none
CCOC(=O)c1c(N)n(CCN2CCCCC2)c2nc3ccccc3nc12	RanGTP-Imp inh 51, Runt-SMMHC FRET 99, KLK7 zymogen act 154 | YIC FRET counter 45 | proKLK7 act conf 29 | EDANS-DABCYL int 17
CCC(C)OC(=O)c1c(N)n(Cc2cccs2)c2nc3ccccc3nc12 (configuration not stated)	Runt-SMMHC FRET 94, Runt-CBFb FRET 53 | Runt-CBFb TRFRET inactive
COCCOC(=O)C1=C(C)OC(N)=C(C(=O)OC)C12C(=O)Nc1ccccc12 (configuration not stated)	RanGTP-Imp inh 16 | YIC FRET counter inactive
COC(=O)C1=C(c2cccc(OCc3ccccc3)c2)C[C@@H]2CC[C@H]1N2C(=O)NCc1ccc2[nH]ccc2c1	none (no result: MEX-5 binding, RanGTP-Imp inh, Runt-SMMHC FRET, Runt-CBFb FRET)
N#Cc1c(/N=C/c2ccc(O)cc2O)sc2c1C1CCN2CC1	RanGTP-Imp inh 39, Runt-SMMHC FRET 59, Runt-CBFb FRET 64 | YIC FRET counter inactive
Nc1c(C(=O)NCCc2ccccc2)c2nc3ccccc3nc2n1CCN1CCOCC1	RanGTP-Imp inh 78, Runt-SMMHC FRET 91, Runt-CBFb FRET 58 | Runt-CBFb TRFRET inactive
Fc1c(F)c(F)c(N2CCNCC2)c(F)c1F	none
CC(C)(C)c1cc(O)ccc1O	none (no result: MEX-5 binding, RanGTP-Imp inh, Runt-SMMHC FRET, Runt-CBFb FRET)
CC/C(=N\NC(=O)c1ccccc1)c1c(O)n(Cc2ccccc2)c(=O)[nH]c1=O	none
Cc1cccc(-n2c(O)c(/C=C/C=Nc3ccccc3)c(=O)[nH]c2=O)c1	MEX-5 binding inconclusive, RanGTP-Imp inh 34 | YIC FRET counter 2.8
O=C(Cc1ccccc1)OCCN1CCOCC1	none
CNS(=O)(=O)c1ccc(N=Cc2c(O)n(-c3cccc(C)c3)c(=O)[nH]c2=O)cc1	none
COCCNC(=O)c1c(NC(=O)c2ccco2)n(Cc2ccccc2)c2nc3ccccc3nc12	RanGTP-Imp inh 31, Runt-SMMHC FRET 98 | YIC FRET counter 0.93
COCCCn1c(N)c(C(=O)OC(C)COC)c2nc3ccccc3nc21 (configuration not stated)	RanGTP-Imp inh 25, Runt-SMMHC FRET 94, Runt-CBFb FRET 79, KLK7 zymogen act 52 | YIC FRET counter 27 | proKLK7 act conf 75 | EDANS-DABCYL int 71
C=CCn1c(O)c(C(C)=NCCc2ccccc2)c(=O)[nH]c1=O	RanGTP-Imp inh 23 | YIC FRET counter inactive
c1ccc2[nH]c(CCN3CCCCC3)nc2c1	none (no result: MEX-5 binding, RanGTP-Imp inh, Runt-SMMHC FRET, Runt-CBFb FRET)
O=c1[nH]c2ccccc2n1C1CCN(C(CCc2ccccc2)c2nnnn2C2CCCC2)CC1 (configuration not stated)	none (no result: MEX-5 binding, RanGTP-Imp inh, Runt-SMMHC FRET, Runt-CBFb FRET)
COc1cc(CC2(CCc3ccncc3)C(=O)NC(=O)NC2=O)cc(OC)c1OC	none
COCCCn1c(N)c(C(=O)Nc2ccccc2)c2nc3ccccc3nc21	RanGTP-Imp inh 19 | YIC FRET counter 25
CC1CCCCN1C(=O)Cn1cc(C=C2C(=O)N(C)C(=O)N(C)C2=O)c2ccccc21 (configuration not stated)	none (no result: Runt-SMMHC FRET, Runt-CBFb FRET)
[N-]=[N+]=CC(=O)OC[C@H](N)C(=O)O	none
COCCCn1c(N)c(C(=O)NCc2ccco2)c2nc3ccccc3nc21	RanGTP-Imp inh 58, Runt-SMMHC FRET 81, Runt-CBFb FRET 60, KLK7 zymogen act 34 (no result: MEX-5 binding) | Runt-CBFb TRFRET inactive
O=C1NC(=O)N(Cc2ccccc2)C(=O)/C1=C\N1CCCc2ccccc21	RanGTP-Imp inh 27 | YIC FRET counter inactive
